Test results reported in ChEMBL document CHEMBL1275590, “Novel arylimidamides for treatment of visceral leishmaniasis” (Antimicrob Agents Chemother, 2010).
Activity calls are given as the source filed them.

What was measured:
[1] = Oral bioavailability in Swiss Webster mouse at 131 mg/kg by HPLC-MS/MS analysis; format: ADME, organism-based; conditions: in vivo
Procedure, shortened: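 Male Swiss Webster mice (n = 3 per time point), single dose by oral gavage (sterile water solution) or tail-vein bolus i.v. (water diluted 1:1 with 2× saline, over ~10–20 s); dose volume 5 ml/kg. Terminal blood sampled from 5 min to 72 h postdose; plasma quantified by HPLC-MS/MS (positive-ion SRM). Noncompartmental analysis gave Cmax, Tmax, AUC0-∞, CL, Vss; bioavailability from p.o. versus i.v. exposure.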

Mus musculus [2] = experiment: Hepatotoxicity in BALB/c mouse assessed as alkaline phosphatase level in serum at 100 mg/kg/day, po administered for five days (Rvb= 129 U/L); format: toxicity, organism-based; set-up: route oral; conditions: in vivo
Mus musculus [3] = experiment: Volume of distribution in Swiss Webster mouse at 131 mg/kg, po by HPLC-MS/MS analysis; format: ADME, organism-based; set-up: dose 131 mg/kg, route oral; conditions: in vivo
Procedure, shortened: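 Male Swiss Webster mice (n = 3 per time point) got a single oral gavage dose in sterile water, 5 ml/kg. The 5 mM formulation was a clear solution; the 20 and 40 mM formulations were gelatinous. Terminal blood was collected from 5 min to 72 h postdose, and plasma was analysed by HPLC-MS/MS. Volume of distribution came from noncompartmental analysis.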

Mus musculus [4] = experiment: Renal toxicity in BALB/c mouse assessed as phosphorus level in serum at 10 mg/kg/day, iv administered for five days ((Rvb= 6.1 mg/dl); format: organism-based; set-up: route intravenous; conditions: in vivo
Procedure, shortened: (§1)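 Female BALB/c mice (n = 5 per dose), dosed once daily for 5 consecutive days p.o. (20 ml/kg) or i.v. (10 ml/kg) with compound in sterile water, prepared fresh daily under yellow light. Vehicle controls n = 5 per route. Clinical observations, body weights, serum chemistry and hematology on day 6 before necropsy; histopathology of formalin-fixed tissues. Chemistry analysed by one-way ANOVA with Dunnett's posttest.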

[5] = Volume of distribution in Swiss Webster mouse at 4.9 mg/kg, iv by HPLC-MS/MS analysis; format: ADME, organism-based; set-up: dose 4.9 mg/kg, route intravenous; conditions: in vivo
Procedure, shortened: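 Male Swiss Webster mice (n = 3 per time point) got a single tail-vein bolus over ~10 to 20 s, 5 ml/kg. Compound was dissolved in sterile water at 2× and diluted 1:1 with 2× saline. Terminal blood was taken from 5 min to 72 h, and plasma was quantified by HPLC-MS/MS. Vss came from noncompartmental analysis.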

Mus musculus [6] = experiment: Hepatotoxicity in BALB/c mouse assessed as AST level in serum at 150 mg/kg/day, po administered for five days (Rvb= 70 U/L); format: toxicity, organism-based; set-up: route oral; conditions: in vivo
[7] = Drug level in Swiss Webster mouse spleen at 5 mg/kg, iv after 2 hrs by HPLC/UV analysis; conditions: read-out: Drug uptake
Mus musculus [8] = experiment: Toxicity in BALB/c mouse assessed as hypoactivity at 50 mg/kg/day, ip administered for five days; format: organism-based; set-up: route intraperitoneal; conditions: in vivo
Mus musculus [9] = experiment: Toxicity in BALB/c mouse assessed as occurrence of tremor at 20 mg/kg/day, iv administered for five days measured on day 2; format: organism-based; set-up: route intravenous; conditions: in vivo; procedure, shortened: as §1
[10] = Induction of mutagenicity in Salmonella serovar Typhimurium TA 98 assessed as number of revertant colonies at 1 ug by Ames assay in presence of Aroclor 1254-induced rat liver S9 metabolic activation system; format: toxicity, subcellular, Salmonella enterica subsp. enterica serovar Typhimurium
Procedure, shortened: (§2)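 Ames plate incorporation with S. Typhimurium TA98 and TA100, with or without Aroclor 1254-induced rat liver S9 (10% vol/vol). Compound was dissolved in sterile water and serially diluted to 1–500 μg/plate. Positive controls were 2-nitrofluorene and sodium azide without S9, and 2-aminoanthracene with S9; sterile water and DMSO served as vehicles. Revertant colonies and background lawn were scored. A mutagen was defined as a mean revertant count at least 2-fold over solvent control. Single experiment.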

[11] = Drug level in Swiss Webster mouse spleen at 70 mg/kg, po after 2 hrs by HPLC/UV analysis; conditions: read-out: Drug uptake
Leishmania donovani [12] = experiment: Antileishmanial activity against Leishmania donovani WR378 infected in golden Syrian hamster assessed as reduction in bone marrow parasitemia at 50 mg/kg/day, po administered for five days; format: functional; conditions: 120 h
Procedure, shortened: (§3)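 11-day golden hamster VL model adapted from an 8-day method, using L. donovani WR378 metacyclic promastigotes. Dosing was oral, once daily for 5 days. Animals were euthanized on day 11 post-infection. Liver, spleen and femoral bone marrow (flushed with Schneider's medium) were harvested.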

Leishmania donovani [13] = experiment: Antileishmanial activity against Leishmania donovani WR378 infected in golden Syrian hamster assessed as reduction in liver parasitemia at 30 mg/kg/day, po administered for five days; format: functional; conditions: 120 h; procedure, shortened: as §3
Mus musculus [14] = experiment: Renal toxicity in BALB/c mouse assessed as phosphorus level in serum at 30 mg/kg/day, iv administered for five days (Rvb= 6.1 mg/dl); format: organism-based; set-up: route intravenous; conditions: in vivo; procedure, shortened: as §1
Mus musculus [15] = experiment: Hepatotoxicity in BALB/c mouse assessed as ALT level in serum at 100 mg/kg/day, po administered for five days (Rvb= 36 U/L); format: toxicity, organism-based; set-up: route oral; conditions: in vivo
[16] = Half life in Swiss Webster mouse at 5 mg/kg, iv by HPLC-MS/MS analysis; format: ADME, organism-based; set-up: dose 5 mg/kg, route intravenous; conditions: in vivo
Procedure, shortened: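 Male Swiss Webster mice, n = 3 per time point. For i.v., the compound was dissolved in sterile water, diluted 1:1 with 2× saline, and given as a tail-vein bolus over ~10–20 s. For p.o., it was given by gavage in sterile water. Dose volume was 5 ml/kg. Terminal plasma was taken from 5 min to 72 h and measured by HPLC-MS/MS (calibration 2.5–10,000 nM). Parameters came from noncompartmental analysis.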

[17] = Induction of mutagenicity in Salmonella serovar Typhimurium TA 98 assessed as number of revertant colonies at 5 ug by Ames assay in presence of Aroclor 1254-induced rat liver S9 metabolic activation system; format: toxicity, subcellular, Salmonella enterica subsp. enterica serovar Typhimurium
Procedure, shortened: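 Plate incorporation test, S. Typhimurium TA98 (and TA100), with or without Aroclor 1254-induced rat liver S9 (10% vol/vol). Compound dissolved in sterile water, serially diluted to 1–1,000 or 1–500 μg/plate. Positive controls: 2-nitrofluorene and sodium azide without S9, 2-aminoanthracene with S9; water and DMSO vehicle controls. Revertant colonies and background lawn scored; mutagen if mean revertants ≥2-fold solvent control. Single experiment.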

[18] = Induction of mutagenicity in Salmonella serovar Typhimurium TA 100 assessed as number of revertant colonies at 100 ug by Ames assay in presence of Aroclor 1254-induced rat liver S9 metabolic activation system; format: toxicity, subcellular, Salmonella enterica subsp. enterica serovar Typhimurium; procedure, shortened: as §2
Mus musculus [19] = experiment: Toxicity in BALB/c mouse at 100 mg/kg/day, po administered for five days; format: organism-based; set-up: route oral; conditions: in vivo
Procedure, shortened: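 Five-day repeat-dose study in female BALB/c mice (n = 5 per dose level): oral dosing once daily for five consecutive days in sterile water prepared fresh daily under yellow light, 20 ml/kg. Vehicle controls received sterile water only. Clinical observations and body weights were recorded, with blood for hematology and serum chemistry taken on day 6 before necropsy. A veterinary pathologist examined formalin-fixed tissues.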

Leishmania donovani [20] = experiment: Antileishmanial activity against Leishmania donovani promastigotes in BALB/c mouse assessed as inhibition of liver parasitemia at 30 mg/kg/day, ip administered for five days; format: functional, organism-based
Procedure, shortened: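 Murine VL model in L. donovani-infected mice. Compounds were dissolved in water and given i.p. or p.o. once daily for 5 days (4 days for one i.p. regimen). Liver parasitemia was compared with untreated controls by unpaired Student's t test, P ≤ 0.05.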

[21] = Induction of mutagenicity in Salmonella serovar Typhimurium TA 100 assessed as number of revertant colonies at 1 ug by Ames assay; format: toxicity, Salmonella enterica subsp. enterica serovar Typhimurium; conditions: in vivo; procedure, shortened: as §2

Q: What does the source list for `CCOc1cc(NC(=N)c2ccccn2)ccc1-c1ccc(-c2ccc(NC(=N)c3ccccn3)cc2OCC)o1`?
A: bioavailability [1]: 25%; Activity (Mus musculus [2]): 120 U/L; Vd (Mus musculus [3]): 76 L/kg; Activity (Mus musculus [4]): 8.1 mg/dL; Vd [5]: 22 L/kg; Activity (Mus musculus [6]): 770 U/L

Q: With `CC(C)Oc1cc(NC(=N)c2ccccn2)ccc1-c1ccc(-c2ccc(NC(=N)c3ccccn3)cc2OC(C)C)o1` as the molecule, how does the concentration at 2 h [7] read?
A: 13.5 µM

Q: What about the Activity (Mus musculus [8]) of the same molecule?
A: Toxic

Q: What about the Activity (Mus musculus [9]) of the same molecule?
A: Toxic

Q: What about the Activity [10] of the same molecule?
A: 43

Q: What about the concentration at 2 h [11] of the same molecule?
A: 43.1 µM

Q: What about the inhibition in vivo at 50 mg/kg/day (Leishmania donovani [12]) of the same molecule?
A: 70%

Q: What about the inhibition in vivo at 30 mg/kg/day (Leishmania donovani [13]) of the same molecule?
A: 75%

Q: And the Activity (Mus musculus [14])?
A: 7.6 mg/dL

Q: And the Activity (Mus musculus [15])?
A: 34 U/L

Q: What about the half-life [16] of the same molecule?
A: 24 h

Q: And the Activity [17]?
A: 48

Q: And the Activity [18]?
A: 98

Q: What about the Activity (Mus musculus [19]) of the same molecule?
A: Non-toxic

Q: And the Activity (Leishmania donovani [20])?
A: Active

Q: And the Activity [21]?
A: 152
